Assay results taken from ChEMBL document CHEMBL1141273, “Epicoccins A-D, epipolythiodioxopiperazines from a Cordyceps-colonizing isolate of Epicoccum nigrum” (2007).
Activity calls are given as the source filed them. The calls are words filed in the database; no cut-off is given here.

What was measured:
[1] = test system: Staphylococcus aureus; assay: Antimicrobial activity against Staphylococcus aureus ATCC 6538 at 100 ug/disk after 24 hrs; assay type: functional, organism-based
Method in brief: (§1)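 Bacteria grown on Mueller-Hinton agar. Paper disks (6 mm) bearing 100 µg compound placed on the agar. Plates incubated at 37 °C for 24 h and examined for a zone of inhibition.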

[2] = test system: Streptococcus mutans; assay: Antimicrobial activity against Streptococcus mutans ATCC 25175 at 100 ug/disk after 24 hrs; assay type: functional, organism-based; method in brief: as §1
[3] = test system: Enterococcus faecalis; assay: Antimicrobial activity against Enterococcus faecalis ATCC 19433 at 100 ug/disk after 24 hrs; assay type: functional, organism-based; method in brief: as §1
[4] = test system: Micrococcus luteus; assay: Antimicrobial activity against Sarcina lutea CMCC B28001 at 100 ug/disk after 24 hrs; assay type: functional, organism-based; method in brief: as §1
[5] = test system: Geotrichum candidum; assay: Antifungal activity against Geotrichum candidum AS2.498 at 100 ug/disk after 24 hrs; assay type: functional, organism-based
[6] = test system: Candida albicans; assay: Antifungal activity against Candida albicans ATCC 10231 at 100 ug/disk after 24 hrs; assay type: functional, organism-based
[7] = test system: Aspergillus fumigatus; assay: Antifungal activity against Aspergillus fumigatus ATCC 10894 at 100 ug/disk after 24 hrs; assay type: functional, organism-based
[8] = test system: Bacillus subtilis; assay: Antimicrobial activity against Bacillus subtilis ATCC 6633 at 100 ug/disk after 24 hrs; settings: for zone of inhibition at 100 µg/disc: ATCC 6633, 24 h, read-out: IZ

Structure (SMILES)	Activity [1]	Activity [2]	Activity [3]	Activity [4]	Activity [5]	Activity [6]	Activity [7]	zone of inhibition at 100 µg/disc [8] [mm]	Activity [8]
O=C1C[C@H]2SS[C@@]34C[C@@H]1[C@@H]([C@H]2O)N3C(=O)[C@@]12C[C@H]3C(=O)C[C@@H](S1)[C@H](O)[C@H]3N2C4=O [EPICOCCIN A]	inactive	inactive	inactive	inactive	inactive	inactive	inactive	12	
O=C1C[C@@H]2SS[C@@]34C[C@@H]1[C@@H]([C@H]2O)N3C(=O)[C@@]12C[C@H]3C(=O)[C@H](S1)[C@H](O)[C@H](O)[C@H]3N2C4=O	inactive	inactive	inactive	inactive	inactive	inactive	inactive		inactive
O=C1C[C@@H]2SS[C@@]34C[C@@H]1[C@@H]([C@H]2O)N3C(=O)[C@@]12C[C@H]3C(=O)C[C@H](SS1)[C@H](O)[C@H]3N2C4=O	inactive	inactive	inactive	inactive	inactive	inactive	inactive		inactive
O=C1C[C@@H]2S[C@@]34C[C@@H]1[C@@H]([C@H]2O)N3C(=O)[C@@]12C[C@H]3C(=O)C[C@H](S1)[C@H](O)[C@H]3N2C4=O	inactive	inactive	inactive	inactive	inactive	inactive	inactive		inactive
O=C(O)c1cn(C2CC2)c2cc(N3CCNCC3)c(F)cc2c1=O [CIPROFLOXACIN]								28	
